Screens (PubChem)
RGS4 block – inhibitors of human RGS4 | P49798 | HEK293 M3R/RGS4 inducible, Fluo-4 calcium flux; stronger effect = higher value; triggered by carbachol at its EC20 | B-score at 10 µM | 0.45% of 310,000 active | AID 463165;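 active means B-score, a plate-corrected calcium signal, over three deviations above library mean, with baseline fluorescence within five deviations of library mean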;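 further: RGS4 expression induced by doxycycline in cells with stable M3 receptor; B-score is computed from the integrated fluorescence ratio over baseline after carbachol; higher B-score means a larger calcium signal and so more RGS4 inhibition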
Target sequence (P49798 whole entry, looked up): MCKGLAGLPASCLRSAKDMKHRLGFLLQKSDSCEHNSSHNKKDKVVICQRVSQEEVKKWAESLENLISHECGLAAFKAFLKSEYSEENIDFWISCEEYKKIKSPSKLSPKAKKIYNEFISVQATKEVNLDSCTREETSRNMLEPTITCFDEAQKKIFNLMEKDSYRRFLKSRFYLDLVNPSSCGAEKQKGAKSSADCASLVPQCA
MrgX1 antagonist – blocks BAM8-22 activation of human MrgX1 receptor; Q96LB2; B-score at 10 µM; MRGX1-HEK293 calcium flux, Fluo-4, BAM8-22 antagonism; stronger effect = lower value; 1.3% of 310,000 active; AID 588676;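 active means calcium-response B-score plate-corrected more than 3 library SD below zero, starting fluorescence within 5 deviations, no agonist response on first addition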;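 further: peak minus trough fluorescence over baseline after final BAM8-22 challenge near maximal dose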
Target sequence (Q96LB2 whole entry, looked up): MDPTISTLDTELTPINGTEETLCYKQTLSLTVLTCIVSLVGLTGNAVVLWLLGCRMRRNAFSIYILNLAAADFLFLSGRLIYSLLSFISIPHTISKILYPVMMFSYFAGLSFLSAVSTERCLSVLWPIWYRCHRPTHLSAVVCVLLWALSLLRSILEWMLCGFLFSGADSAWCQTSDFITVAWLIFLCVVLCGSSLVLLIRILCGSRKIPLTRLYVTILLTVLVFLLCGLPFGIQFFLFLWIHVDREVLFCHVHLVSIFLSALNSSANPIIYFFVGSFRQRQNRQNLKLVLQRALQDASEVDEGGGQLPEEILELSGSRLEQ
MrgX1 ag – activates human MrgX1 receptor signaling; Q96LB2; MrgX1-HEK293 cells, Fluo-4 calcium fluorescence, agonist mode; stronger effect = higher value; B-score at 10 µM; 0.44% of 310,000 active;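 active means calcium response B-score plate-corrected fluorescence ratio at least 3 library SD, with starting fluorescence B-score inside 5 SD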
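times = overnight plating, then 30 min 37 °C plus 30 min room-temperature dye loading | assay system = stable human MrgX1 HEK293 cell line | input = fifteen thousand cells per well | signal = kinetic calcium dye fluorescence, Fluo-4 NW | dosing = compound delivered in addition one of three | read-out = B-scored fluorescence response ratio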
RGS4 act – RGS4 potentiation or activation. HEK293 M3R/inducible RGS4, carbachol calcium flux Fluo4; stronger effect = lower value. B-score at 10 µM. 0.92% of 310,000 active. AID 463111;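 active means B-score of the integrated calcium signal more than 4 SD below the library mean, with starting fluorescence not abnormally high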;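 further: negative B-score means reduced calcium response which marks RGS4 activation or potentiation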
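Also added: carbachol at ECmax as muscarinic agonist stimulus; Assay system: HEK293 cells with stable M3R and inducible RGS4; Timing: overnight RGS4 induction, 30 min dye load 37 °C, 20 min compound RT; Measured by: Fluo4-AM (2 µM) calcium-flux fluorescence, kinetic read.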
MrgX1 PAM – human MrgX1 positive allosteric modulation, primary screen | Q96LB2 | MrgX1-HEK293, Fluo-4 calcium flux, FDSS; stronger effect = higher value | B-score at 10 µM | 0.63% of 310,000 active | AID 588675;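 active means plate-corrected calcium response at least 3 library SD above typical, normal starting fluorescence, not activating the receptor alone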;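 further: compound read alongside a low EC10 to EC30 dose of BAM8-22 agonist; peak minus trough fluorescence over baseline measured at the second addition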
RGS4 inh valid – RGS4 inhibitor validation | shares compounds with RGS4 block | HEK293 M3R/RGS4, carbachol calcium Fluo-4 fluorescence; carbachol added at its EC20; 0 = buffer wells, 100 = carbachol control | calcium response, % at 10 µM | 65% of 1,700 active | AID 492999;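 active means duplicate-averaged calcium response above the buffer-only control mean plus 5 SD of those controls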;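 further: integrated fluorescence ratio F max minus min over baseline F0; higher response in RGS4-induced cells means RGS4 inhibition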
M3R Ca ctr – non-induced cell nonspecific activity of RGS4 inhibitors; shares compounds with RGS4 block; HEK293 M3R non-induced, carbachol calcium Fluo-4; submaximal (EC20) carbachol stimulus; buffer wells 0%, carbachol control wells 100%; activity (percent), % at 10 µM; 20% of 1,900 active; AID 493000; call rule not given here;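 further: RGS4 induction absent so cells express M3R without RGS4; higher means more calcium signal and flags a non-specific hit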
RGS4 inh ctr2 – second counter-screen for RGS4 inhibitors: non-induced cells without carbachol; shares compounds with RGS4 block; HEK293 M3R/RGS4 non-induced, Fluo-4 calcium, no carbachol; normalised: buffer wells 0%, carbachol wells 100%; calcium response (agonist-mode artifact), % at 10 µM; 22% of 1,900 active; AID 493001;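 active means duplicate-averaged calcium rise in uninduced cells above buffer wells' mean plus 5 SD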
Numbers stand for hits; 0 = inactive; - = not tested or not shown. Rows were chosen to be rich in hits. Some 3.5% of all compounds tested hit in one or more screens of this group.

SMILES | RGS4 block | MrgX1 antagonist | MrgX1 ag | RGS4 act | MrgX1 PAM | RGS4 inh valid | M3R Ca ctr | RGS4 inh ctr2
O=S(=O)(c1ccccc1)c1cnc(-c2ccccc2)nc1N1CCCC1 | 0 | 0 | 0 | 0 | 0 | - | - | -
CC1CC1C(=O)N(C)CC(=O)Nc1cccc(F)c1 (stereo not drawn) | 0 | 0 | 0 | 0 | 0 | - | - | -
O=C(N/N=C/c1ccc(O)cc1O)/C(=C/c1ccccc1)CCO | 9.64 | 0 | 0 | 0 | 0 | 53.0% | 37.5% | 0
O=C(Nc1ccc(CN2CCOCC2)cc1)c1ccc(Cl)cc1 | 0 | 0 | 0 | 0 | 0 | - | - | -
CCN(CC)CCCNC(=S)N(CCO)Cc1cc2cc3c(cc2[nH]c1=O)OCCO3 | 0 | 0 | 0 | 0 | 0 | 0 | 0 | 0
NC(N)=NS(=O)(=O)c1ccc(NC(=S)NC(=O)c2ccc(Br)cc2)cc1 | 0 | 0 | 0 | 0 | 0 | - | - | -
COc1ccccc1CNC(=O)COC(=O)c1c(C)nn(-c2ccccc2)c1Cl | 17.8 | 0 | 0 | 0 | 0 | 0 | 0 | 0
O=C(NCc1ccccc1)c1ccc2c(=O)n3c(nc2c1)CCCCC3 | 0 | 0 | 0 | 0 | 0 | - | - | -
Cc1ccc(-c2cc(-c3ccc4c(c3)OCO4)c(C#N)c(N)n2)o1 | 8.82 | 0 | 0 | 0 | 0 | 0 | 0 | 0
COc1cc(N2N=C(c3ccccc3)CC2c2ccccc2)c(C=O)cc1C=O (stereo not drawn) | 0 | 0 | 0 | 0 | 0 | - | - | -
Cc1ccc(Cn2nnc3c(=O)[nH]c(C4CCN(S(=O)(=O)c5ccccc5F)CC4)nc32)cc1 | 0 | 0 | 0 | 0 | 0 | - | - | -
COc1ccc(CCNCC(O)Cn2c3ccccc3c3ccccc32)cc1OC (stereo not drawn) | 17 | 0 | 0 | 0 | 0 | 62% | 0 | 14%
CN1CCN(C(=O)c2ccccc2Nc2ccc(SC(F)F)cc2)CC1 | 0 | 0 | 0 | 0 | 0 | - | - | -
CC(=O)c1cccc(NC(=O)CSc2ncc(C(=O)Nc3ccccc3)c(=O)n2C)c1 | 0 | 0 | 0 | 0 | 0 | - | 39% | 0
COc1ccccc1-c1c(-c2ccc(OCC(=O)NN)cc2O)n[nH]c1C(F)(F)F | 0 | 0 | 0 | 0 | 0 | - | 0 | 0
c1ccc(CNc2ncnc3c2cnn3-c2ccccc2)cc1 | 0 | 0 | 0 | 0 | 0 | - | - | -
O=C(NNC(=O)C1CCCCC1)c1ccncc1 | 0 | 0 | 0 | 0 | 0 | - | - | -
CCCOc1ccc(/C=c2\sc3nc(-c4ccco4)nn3c2=O)cc1OCC | 0 | 0 | 0 | 0 | 0 | 0 | 0 | 154%
O=C(/C=C/c1cccc([N+](=O)[O-])c1)c1cccs1 | 4.8 | 0 | 35 | 0 | 0 | 0 | 0 | 0
CN(CC(=O)Nc1c(Cl)cccc1Cl)C(=O)c1cc2ccccc2cc1O | 0 | 0 | 0 | 0 | 0 | - | - | -
O=C(Nc1ccc(S(=O)(=O)NC2=NCCCCC2)cc1)c1ccccc1Cl | 0 | 0 | 0 | 0 | 0 | - | - | -
O=[N+]([O-])/C=C\c1ccc(N2CCCC2)c(F)c1 | 35.7 | - | - | 0 | - | 33.5% | 0 | 75.0%
COc1cc(C2Nn3c(nnc3-c3ccccc3OC)S2)ccc1O (stereo not drawn) | 0 | 0 | 0 | 0 | 0 | - | - | -
Nc1nc(Nc2ccccc2)nc2ccccc12 | 0 | 0 | 0 | 0 | 0 | - | - | -
N#CC1=C(N)OC2=C(CN(Cc3ccccc3)C/C2=C\c2cccnc2)C1c1cccnc1 (stereo not drawn) | 0 | 0 | 0 | 0 | 0 | - | - | -
COc1ccc(S(=O)(=O)/N=C2/NC(=O)/C(=C\c3cc(OC)c(OC)cc3[N+](=O)[O-])S2)cc1 | 0 | 0 | 0 | 0 | 0 | 0 | 0 | 0
